Values after ≈ are worked out from the molar mass of the structure shown.

One data set addresses T1, Bile acid receptor (Homo sapiens, UniProt Q96RI1).
T1 sequence (Q96RI1 whole entry): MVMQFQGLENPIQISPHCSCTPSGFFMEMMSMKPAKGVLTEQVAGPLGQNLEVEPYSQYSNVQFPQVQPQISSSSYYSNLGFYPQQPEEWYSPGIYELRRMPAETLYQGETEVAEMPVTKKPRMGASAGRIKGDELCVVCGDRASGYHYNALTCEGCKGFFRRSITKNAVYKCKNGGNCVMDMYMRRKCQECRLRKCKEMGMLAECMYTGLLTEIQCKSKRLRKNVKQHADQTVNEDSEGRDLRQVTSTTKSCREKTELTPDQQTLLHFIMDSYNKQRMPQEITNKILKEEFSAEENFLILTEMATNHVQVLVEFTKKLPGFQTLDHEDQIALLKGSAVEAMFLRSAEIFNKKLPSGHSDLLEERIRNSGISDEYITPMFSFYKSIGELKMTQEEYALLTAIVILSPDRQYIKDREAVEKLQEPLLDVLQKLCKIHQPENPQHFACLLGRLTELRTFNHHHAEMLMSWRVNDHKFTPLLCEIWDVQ
Description: Agonist activity at human FXR expressed in human HeLa cells assessed as receptor activation by BSEP promoter-driven firefly luciferase reporter gene assay. It counts as cell-based. Particulars: read-out: EC50. (In general: Reporter assays use an easily measured gene product as a stand-in for the process of interest.)

Data set [1] addresses T2, Bile acid receptor (Homo sapiens) (UniProt Q96RI1).
T2 sequence (whole entry): T1 sequence (Q96RI1 whole entry)
The data set can be described thus: Agonist activity at FXR in human HepG2 cells assessed as induction of SHP mrNA expression at 0.3 uM by quantitative PCR method. It counts as cell-based. Summed up: (§1)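 HepG2 cells were seeded at 2 × 10⁶ per well. After 24 h they were switched to MEM with 1% charcoal-stripped FCS, and 24 h later dosed with compound (0.1, 0.3, 1, 3, 10 μM; 0.1% DMSO final) for 24 h. Total RNA was reverse transcribed and analysed by qPCR, GAPDH-normalized, ΔΔCt method. Samples were run in duplicate in ≥4 independent experiments.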

Data set [2] has as its target T2, Bile acid receptor (Homo sapiens). The data set can be described thus: Agonist activity at FXR in human HepG2 cells assessed as induction of SHP mrNA expression at 3 uM by quantitative PCR method. The format is cell-based. Summed up: as §1
The target is the same in data set [3]. The data set can be described thus: Agonist activity at FXR in human HepG2 cells assessed as induction of SHP mrNA expression at 10 uM by quantitative PCR method. It counts as cell-based. An outline of the steps:
as §1

The target is the same in data set [4]. Description: Agonist activity at FXR in human HepG2 cells assessed as induction of CYP7A1 mrNA expression at 0.1 uM by quantitative PCR method. It counts as cell-based. An outline of the steps: as §1
For data set [5] the target is unchanged. Description: Agonist activity at FXR in human HepG2 cells assessed as induction of CYP7A1 mrNA expression at 1 uM by quantitative PCR method. The format is cell-based. Summed up: as §1
Data set [6] shares this target. The data set can be described thus: Agonist activity at FXR in human HepG2 cells assessed as induction of CYP7A1 mrNA expression at 10 uM by quantitative PCR method. It counts as cell-based. An outline of the steps: as §1
The target is the same in data set [7]. Description: Agonist activity at FXR in human HepG2 cells assessed as induction of BSEP mrNA expression at 0.3 uM by quantitative PCR method. It counts as cell-based. Summed up: as §1
For data set [8] the target is unchanged. The data set can be described thus: Agonist activity at FXR in human HepG2 cells assessed as induction of BSEP mrNA expression at 1 uM by quantitative PCR method. The format is cell-based. Summed up:
as §1

Data set [9] shares this target. The data set can be described thus: Agonist activity at FXR in human HepG2 cells assessed as induction of IBABP mrNA expression at 0.1 uM by quantitative PCR method. The format is cell-based.
Data set [10] concerns the target T3, Peroxisome proliferator-activated receptor delta (Homo sapiens, UniProt Q03181).
T3 sequence (Q03181 whole entry): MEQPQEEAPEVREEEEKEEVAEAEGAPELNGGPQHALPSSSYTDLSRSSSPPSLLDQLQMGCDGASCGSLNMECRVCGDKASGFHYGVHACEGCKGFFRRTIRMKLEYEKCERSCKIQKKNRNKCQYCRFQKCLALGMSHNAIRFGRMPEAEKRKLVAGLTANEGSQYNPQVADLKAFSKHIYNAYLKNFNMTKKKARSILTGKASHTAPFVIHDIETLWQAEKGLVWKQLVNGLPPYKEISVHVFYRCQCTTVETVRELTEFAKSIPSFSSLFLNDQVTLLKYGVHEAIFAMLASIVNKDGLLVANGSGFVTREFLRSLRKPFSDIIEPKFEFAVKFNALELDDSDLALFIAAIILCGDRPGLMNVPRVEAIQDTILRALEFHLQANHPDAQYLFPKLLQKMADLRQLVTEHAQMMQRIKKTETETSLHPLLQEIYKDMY
The data set can be described thus: Activity at GAL4-tagged PPARdelta (unknown origin) expressed in COS7 cells assessed as receptor transactivation by luciferase reporter gene assay. The format is cell-based, COS-7. An outline of the steps: (§2)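 Each PPAR subtype was tested as a Gal4 fusion carrying the human hinge region and LBD (cDNA from human monocytes) in transiently transfected COS-7 cells (Lipofectamine LTX), with a pFR-Luc reporter and pRL-SV40 for normalization. Compound in 0.1% DMSO was added 5 h post-transfection and incubated overnight. Firefly/renilla RLU was scaled to 1 μM GW7647 (α), L165,041 (δ) or pioglitazone (γ).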

Data set [11] has as its target T4, Peroxisome proliferator-activated receptor alpha (Homo sapiens, UniProt Q07869).
T4 sequence (Q07869 whole entry): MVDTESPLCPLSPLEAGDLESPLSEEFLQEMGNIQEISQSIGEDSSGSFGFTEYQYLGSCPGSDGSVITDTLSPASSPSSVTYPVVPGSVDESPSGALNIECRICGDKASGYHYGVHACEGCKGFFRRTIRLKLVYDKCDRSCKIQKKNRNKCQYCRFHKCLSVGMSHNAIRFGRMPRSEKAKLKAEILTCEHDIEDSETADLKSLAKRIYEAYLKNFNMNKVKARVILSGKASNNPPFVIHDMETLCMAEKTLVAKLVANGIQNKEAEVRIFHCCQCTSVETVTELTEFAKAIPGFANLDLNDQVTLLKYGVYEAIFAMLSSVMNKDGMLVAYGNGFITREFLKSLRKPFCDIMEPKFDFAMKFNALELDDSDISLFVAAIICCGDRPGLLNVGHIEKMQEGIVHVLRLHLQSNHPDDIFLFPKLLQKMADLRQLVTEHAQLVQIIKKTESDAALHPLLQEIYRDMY
Description: Activity at GAL4-tagged PPARalpha (unknown origin) expressed in COS7 cells assessed as receptor transactivation by luciferase reporter gene assay. It counts as cell-based, COS-7. Summed up:
as §2

The species entered for data set [12] is Homo sapiens. Description: Selectivity index, ratio of EC50 for GAL4-tagged PPARgamma (unknown origin) to EC50 for human FXR.
The species entered for data set [13] is Homo sapiens. Description: Selectivity index, ratio of EC50 for GAL4-tagged PPARalpha (unknown origin) to EC50 for human FXR.
The nature of data set [14]: Aqueous solubility of the compound. The format is physicochemical. Particulars: water (aqueous).
A further data set relates to HeLa. The data set can be described thus: Cytotoxicity against human HeLa cells assessed as compound concentration causing reduction in cell viability by reporter gene assay. It counts as cell-based.
The test system of a further data set is HepG2. Description: Cytotoxicity against human HepG2 cells assessed as compound concentration causing reduction in cell viability by LDH release assay. The format is cell-based. An outline of the steps: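 HepG2 cells were plated at 3 × 10⁴ per well. After 24 h they were switched to DMEM with 1% FCS and treated for 48 h; 2% Triton X-100 added 2 h before reading served as 100%. LDH reagent was added to the supernatant for 20 min and absorbance read at 490/690 nm. Triplicates, ≥3 independent repeats.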
On the technique in general: LDH in the medium is a marker of cell lysis.

The EC50 is the midpoint of the concentration-response curve. The term solubility denotes how much of the substance goes into solution per volume. Read a low solubility as little dissolved substance. Consider `COc1ccc(C(=O)Nc2cccc(C(=O)O)c2)c(NC(=O)c2ccc(C(C)(C)C)cc2)c1`, for which the EC50 is 0.008 µM at Bile acid receptor, 3 µM in [10] and over 10 µM in [11]. Besides, the Activity stood at 247% in data set [1]; 185% in data set [2]; 214% in data set [3]; 52% in data set [4]; 55% in data set [5]; 57% in data set [6]. Moreover, the Activity in data set [7] was 300%; in [8], 319%; in data set [9] it was 188%; with HeLa it was “>= 30 uM”; in the data set with HepG2 it was “>= 30 uM”. The Ratio EC50 in the data set listed under Homo sapiens [12] is 375; in the data set listed under Homo sapiens [13] it was over 1000. Further, the solubility in data set [14] is 2.6 µg/mL (≈ 5.82 µM).
